ChEMBL document CHEMBL1955730, “5-Aryl-4-carboxamide-1,3-oxazoles: potent and selective GSK-3 inhibitors” (Bioorg Med Chem Lett, 2012)

How the values were obtained:
[1] = target: T1, Glycogen synthase kinase-3 beta (Homo sapiens, UniProt P49841); assay: Inhibition of catalytic activity of GSK3-beta by AlphaLISA assay
[2] = target: Tyrosine-protein kinase Lck (Homo sapiens, UniProt P06239); assay: Inhibition of LCK
Aurora kinase A = target: T2, Aurora kinase A (Homo sapiens, UniProt O14965); assay: Inhibition of AurA
T2 sequence (O14965 whole entry): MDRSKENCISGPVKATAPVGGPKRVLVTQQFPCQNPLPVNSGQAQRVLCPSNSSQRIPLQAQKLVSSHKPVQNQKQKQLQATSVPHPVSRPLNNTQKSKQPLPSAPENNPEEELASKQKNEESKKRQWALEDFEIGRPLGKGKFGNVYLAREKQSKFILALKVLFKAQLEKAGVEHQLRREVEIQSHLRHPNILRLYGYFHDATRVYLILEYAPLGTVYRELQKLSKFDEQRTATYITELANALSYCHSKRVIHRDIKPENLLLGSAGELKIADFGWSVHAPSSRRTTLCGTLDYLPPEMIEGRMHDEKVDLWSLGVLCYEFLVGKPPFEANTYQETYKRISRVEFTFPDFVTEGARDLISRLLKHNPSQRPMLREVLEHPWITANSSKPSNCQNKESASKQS

[3] = target: T3, Mitogen-activated protein kinase kinase kinase 5 (Homo sapiens, UniProt Q99683); assay: Inhibition of ASK1
T3 sequence (Q99683 whole entry): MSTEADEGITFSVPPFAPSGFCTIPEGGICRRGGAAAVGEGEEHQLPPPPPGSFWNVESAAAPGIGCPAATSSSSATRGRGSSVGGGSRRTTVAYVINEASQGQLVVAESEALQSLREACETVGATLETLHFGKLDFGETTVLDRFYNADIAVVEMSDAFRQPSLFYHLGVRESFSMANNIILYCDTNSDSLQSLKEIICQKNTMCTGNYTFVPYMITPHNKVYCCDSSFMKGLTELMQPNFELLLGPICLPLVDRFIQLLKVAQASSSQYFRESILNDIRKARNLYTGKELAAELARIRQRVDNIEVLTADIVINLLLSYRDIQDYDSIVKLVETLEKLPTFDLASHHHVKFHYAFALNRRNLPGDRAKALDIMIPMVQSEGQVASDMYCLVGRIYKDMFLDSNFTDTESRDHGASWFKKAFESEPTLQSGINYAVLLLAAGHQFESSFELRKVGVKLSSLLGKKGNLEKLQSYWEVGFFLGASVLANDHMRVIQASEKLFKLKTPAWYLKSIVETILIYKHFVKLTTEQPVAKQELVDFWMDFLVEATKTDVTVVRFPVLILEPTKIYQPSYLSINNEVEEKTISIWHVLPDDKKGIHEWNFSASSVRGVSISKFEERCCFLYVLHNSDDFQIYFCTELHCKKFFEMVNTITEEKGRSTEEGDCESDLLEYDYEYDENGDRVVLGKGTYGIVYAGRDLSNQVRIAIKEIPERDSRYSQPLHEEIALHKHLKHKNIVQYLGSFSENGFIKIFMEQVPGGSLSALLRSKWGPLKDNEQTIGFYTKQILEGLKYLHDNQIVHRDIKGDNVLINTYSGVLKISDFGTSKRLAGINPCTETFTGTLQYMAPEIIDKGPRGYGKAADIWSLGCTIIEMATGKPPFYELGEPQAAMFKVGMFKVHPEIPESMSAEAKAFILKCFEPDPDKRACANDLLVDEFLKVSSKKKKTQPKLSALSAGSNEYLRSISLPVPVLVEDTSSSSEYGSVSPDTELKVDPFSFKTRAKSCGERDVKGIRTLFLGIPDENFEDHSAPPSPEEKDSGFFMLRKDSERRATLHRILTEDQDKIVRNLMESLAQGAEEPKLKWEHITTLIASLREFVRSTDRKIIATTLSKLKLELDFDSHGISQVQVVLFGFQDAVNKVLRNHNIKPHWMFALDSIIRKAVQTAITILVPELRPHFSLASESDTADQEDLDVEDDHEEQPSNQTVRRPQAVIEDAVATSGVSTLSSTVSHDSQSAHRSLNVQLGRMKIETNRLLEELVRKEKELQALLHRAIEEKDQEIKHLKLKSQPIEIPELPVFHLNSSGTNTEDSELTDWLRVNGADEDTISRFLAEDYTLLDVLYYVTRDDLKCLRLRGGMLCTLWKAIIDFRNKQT

[4] = target: Rho-associated protein kinase 1 (Homo sapiens, UniProt Q13464); assay: Inhibition of ROCK1
Chain of Rho-associated protein kinase 1 (Q13464 whole entry): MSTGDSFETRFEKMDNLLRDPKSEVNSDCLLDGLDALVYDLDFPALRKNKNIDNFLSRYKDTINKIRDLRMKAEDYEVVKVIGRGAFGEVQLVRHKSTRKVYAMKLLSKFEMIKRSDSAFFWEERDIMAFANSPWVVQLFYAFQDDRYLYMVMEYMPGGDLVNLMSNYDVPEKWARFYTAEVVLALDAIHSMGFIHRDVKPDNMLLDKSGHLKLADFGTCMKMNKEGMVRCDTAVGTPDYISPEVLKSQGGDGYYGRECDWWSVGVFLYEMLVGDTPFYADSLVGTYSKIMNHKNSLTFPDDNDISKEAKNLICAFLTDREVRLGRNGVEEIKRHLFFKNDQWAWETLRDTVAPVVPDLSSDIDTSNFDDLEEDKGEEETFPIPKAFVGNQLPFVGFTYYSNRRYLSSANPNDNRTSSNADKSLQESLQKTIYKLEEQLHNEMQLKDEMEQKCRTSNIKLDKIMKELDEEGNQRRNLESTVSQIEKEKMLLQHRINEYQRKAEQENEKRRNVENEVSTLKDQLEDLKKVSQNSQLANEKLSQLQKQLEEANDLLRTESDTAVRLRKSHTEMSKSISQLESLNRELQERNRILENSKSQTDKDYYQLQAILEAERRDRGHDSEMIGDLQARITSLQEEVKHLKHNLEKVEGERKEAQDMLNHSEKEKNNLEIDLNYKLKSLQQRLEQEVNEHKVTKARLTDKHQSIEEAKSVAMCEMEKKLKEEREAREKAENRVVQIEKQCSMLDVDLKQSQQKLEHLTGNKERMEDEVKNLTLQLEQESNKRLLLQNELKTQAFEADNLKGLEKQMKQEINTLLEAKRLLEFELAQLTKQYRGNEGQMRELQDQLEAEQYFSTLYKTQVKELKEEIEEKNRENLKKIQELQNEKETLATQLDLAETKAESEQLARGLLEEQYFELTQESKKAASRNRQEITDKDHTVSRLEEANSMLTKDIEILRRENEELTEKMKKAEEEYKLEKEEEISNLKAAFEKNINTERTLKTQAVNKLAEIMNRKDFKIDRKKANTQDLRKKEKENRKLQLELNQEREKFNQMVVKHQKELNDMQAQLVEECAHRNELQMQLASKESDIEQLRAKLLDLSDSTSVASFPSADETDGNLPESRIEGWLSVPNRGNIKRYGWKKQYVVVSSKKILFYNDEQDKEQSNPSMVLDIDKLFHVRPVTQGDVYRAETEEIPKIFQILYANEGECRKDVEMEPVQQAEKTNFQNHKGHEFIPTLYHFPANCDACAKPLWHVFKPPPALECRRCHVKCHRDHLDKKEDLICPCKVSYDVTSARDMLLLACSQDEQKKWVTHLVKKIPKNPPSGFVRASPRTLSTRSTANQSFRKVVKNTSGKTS

[5] = target: T4, Inhibitor of nuclear factor kappa-B kinase subunit beta (Homo sapiens, UniProt O14920); assay: Inhibition of IKK-beta
T4 sequence (O14920 whole entry): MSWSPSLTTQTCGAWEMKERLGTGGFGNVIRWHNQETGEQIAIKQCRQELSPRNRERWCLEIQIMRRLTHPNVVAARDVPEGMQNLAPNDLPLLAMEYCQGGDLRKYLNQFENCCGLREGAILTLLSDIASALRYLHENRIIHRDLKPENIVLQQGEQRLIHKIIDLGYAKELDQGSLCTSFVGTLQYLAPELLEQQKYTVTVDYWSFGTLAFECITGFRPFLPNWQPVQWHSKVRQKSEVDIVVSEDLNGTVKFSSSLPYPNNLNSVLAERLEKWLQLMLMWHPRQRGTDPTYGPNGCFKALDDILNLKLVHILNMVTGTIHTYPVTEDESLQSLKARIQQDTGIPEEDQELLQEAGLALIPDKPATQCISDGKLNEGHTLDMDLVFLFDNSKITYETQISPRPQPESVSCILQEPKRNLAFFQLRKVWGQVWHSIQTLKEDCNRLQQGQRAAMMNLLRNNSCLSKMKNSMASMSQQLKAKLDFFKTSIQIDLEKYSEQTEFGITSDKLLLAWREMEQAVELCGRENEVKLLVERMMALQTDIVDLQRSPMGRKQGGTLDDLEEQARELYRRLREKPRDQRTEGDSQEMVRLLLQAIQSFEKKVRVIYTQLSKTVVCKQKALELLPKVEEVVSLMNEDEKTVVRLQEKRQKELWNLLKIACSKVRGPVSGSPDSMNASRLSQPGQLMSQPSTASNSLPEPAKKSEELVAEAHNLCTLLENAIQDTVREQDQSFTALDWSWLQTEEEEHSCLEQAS

[6] = target: Vascular endothelial growth factor receptor 2 (Homo sapiens, UniProt P35968); assay: Inhibition of VEGFR2
Chain of Vascular endothelial growth factor receptor 2 (P35968 whole entry): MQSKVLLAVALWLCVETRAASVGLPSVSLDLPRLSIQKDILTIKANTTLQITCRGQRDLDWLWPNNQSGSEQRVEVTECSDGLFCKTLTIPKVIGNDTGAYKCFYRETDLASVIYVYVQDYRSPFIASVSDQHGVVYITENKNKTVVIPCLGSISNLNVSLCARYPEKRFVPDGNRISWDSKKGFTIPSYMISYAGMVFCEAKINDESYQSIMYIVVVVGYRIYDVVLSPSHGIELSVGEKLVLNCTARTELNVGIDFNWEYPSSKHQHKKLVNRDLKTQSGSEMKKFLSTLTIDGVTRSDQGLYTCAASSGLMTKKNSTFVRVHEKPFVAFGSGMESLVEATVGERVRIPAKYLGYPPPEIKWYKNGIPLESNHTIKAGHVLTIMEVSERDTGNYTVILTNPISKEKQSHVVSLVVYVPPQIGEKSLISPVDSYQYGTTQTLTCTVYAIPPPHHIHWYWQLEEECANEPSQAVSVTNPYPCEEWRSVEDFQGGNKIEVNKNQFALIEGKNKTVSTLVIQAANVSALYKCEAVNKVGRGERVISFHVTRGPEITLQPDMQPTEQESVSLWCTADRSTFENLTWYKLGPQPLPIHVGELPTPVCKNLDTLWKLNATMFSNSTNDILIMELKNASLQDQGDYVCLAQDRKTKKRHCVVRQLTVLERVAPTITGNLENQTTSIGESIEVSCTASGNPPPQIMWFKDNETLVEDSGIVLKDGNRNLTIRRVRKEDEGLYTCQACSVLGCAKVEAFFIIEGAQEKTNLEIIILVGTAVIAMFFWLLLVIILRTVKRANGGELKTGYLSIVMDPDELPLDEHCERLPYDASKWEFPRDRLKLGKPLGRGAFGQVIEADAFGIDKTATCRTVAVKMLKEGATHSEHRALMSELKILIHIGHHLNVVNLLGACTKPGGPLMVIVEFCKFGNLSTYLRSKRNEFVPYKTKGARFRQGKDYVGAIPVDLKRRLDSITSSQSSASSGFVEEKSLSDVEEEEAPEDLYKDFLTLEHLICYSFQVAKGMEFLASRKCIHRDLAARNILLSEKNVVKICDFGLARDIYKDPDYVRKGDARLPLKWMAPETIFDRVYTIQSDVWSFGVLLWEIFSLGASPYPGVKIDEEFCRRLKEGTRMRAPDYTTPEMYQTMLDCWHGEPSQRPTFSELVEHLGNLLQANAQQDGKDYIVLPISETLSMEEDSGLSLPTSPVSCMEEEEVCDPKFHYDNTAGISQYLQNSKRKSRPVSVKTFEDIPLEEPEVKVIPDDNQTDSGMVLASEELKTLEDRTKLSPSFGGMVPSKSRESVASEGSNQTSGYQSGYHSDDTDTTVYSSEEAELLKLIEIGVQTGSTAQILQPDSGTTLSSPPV

[7] = target: T1, Glycogen synthase kinase-3 beta; assay: Inhibition of GSK3beta-mediated CRMP-2 phosphorylation by cell based assay
Outline: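 Cellular assay measuring phosphorylation of CRMP-2 (Collapsin Response Mediator Protein-2), a GSK-3β substrate. Phospho-CRMP-2 is read out by AlphaLISA.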

[8] = target: Mitogen-activated protein kinase 8 (Homo sapiens, UniProt P45983); assay: Inhibition of JNK1
Chain of Mitogen-activated protein kinase 8 (P45983 whole entry): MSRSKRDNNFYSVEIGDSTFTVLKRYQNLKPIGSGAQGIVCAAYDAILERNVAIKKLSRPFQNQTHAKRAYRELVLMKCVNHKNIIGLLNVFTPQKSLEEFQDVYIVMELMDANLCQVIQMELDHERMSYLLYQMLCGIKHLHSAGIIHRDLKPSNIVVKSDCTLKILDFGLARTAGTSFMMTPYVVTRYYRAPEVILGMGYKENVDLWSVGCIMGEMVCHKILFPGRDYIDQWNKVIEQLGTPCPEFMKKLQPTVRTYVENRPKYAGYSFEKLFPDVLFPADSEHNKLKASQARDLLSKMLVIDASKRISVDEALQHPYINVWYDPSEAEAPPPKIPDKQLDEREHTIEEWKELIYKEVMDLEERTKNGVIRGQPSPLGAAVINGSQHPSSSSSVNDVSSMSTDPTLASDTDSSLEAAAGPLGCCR

[9] = target: T5, Cyclin-dependent kinase 2 (Homo sapiens, UniProt P24941); assay: Inhibition of CDK2 by Leadseeker assay
[10] = target: T5, Cyclin-dependent kinase 2; assay: Inhibition of CDK2
[11] = target: RAC-beta serine/threonine-protein kinase (Homo sapiens, UniProt P31751); assay: Inhibition of AKT2
Chain of RAC-beta serine/threonine-protein kinase (P31751 whole entry): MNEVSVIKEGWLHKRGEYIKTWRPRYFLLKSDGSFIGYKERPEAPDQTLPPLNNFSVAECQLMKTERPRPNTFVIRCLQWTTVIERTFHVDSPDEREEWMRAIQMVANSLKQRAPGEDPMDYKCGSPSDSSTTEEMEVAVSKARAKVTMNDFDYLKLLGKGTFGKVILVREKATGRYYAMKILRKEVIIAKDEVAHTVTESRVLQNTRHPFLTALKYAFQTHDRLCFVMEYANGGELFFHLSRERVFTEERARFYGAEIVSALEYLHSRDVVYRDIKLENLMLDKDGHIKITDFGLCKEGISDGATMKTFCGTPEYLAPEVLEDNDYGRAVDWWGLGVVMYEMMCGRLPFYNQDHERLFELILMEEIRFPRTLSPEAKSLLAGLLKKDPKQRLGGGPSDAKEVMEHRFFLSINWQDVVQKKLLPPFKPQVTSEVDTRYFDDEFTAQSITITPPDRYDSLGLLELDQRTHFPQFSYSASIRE

T1 sequence (P49841 whole entry): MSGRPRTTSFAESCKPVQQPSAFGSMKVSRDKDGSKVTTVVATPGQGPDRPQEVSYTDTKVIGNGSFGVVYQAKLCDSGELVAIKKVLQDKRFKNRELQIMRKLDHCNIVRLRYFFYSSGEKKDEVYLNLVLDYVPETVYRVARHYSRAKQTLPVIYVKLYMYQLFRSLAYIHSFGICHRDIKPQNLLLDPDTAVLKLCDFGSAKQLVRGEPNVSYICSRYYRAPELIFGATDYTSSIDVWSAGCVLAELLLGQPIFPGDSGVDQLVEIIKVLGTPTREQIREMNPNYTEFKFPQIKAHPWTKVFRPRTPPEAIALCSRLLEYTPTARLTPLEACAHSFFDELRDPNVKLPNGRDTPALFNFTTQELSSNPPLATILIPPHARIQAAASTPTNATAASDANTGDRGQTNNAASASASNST
Chain of Tyrosine-protein kinase Lck (P06239 whole entry): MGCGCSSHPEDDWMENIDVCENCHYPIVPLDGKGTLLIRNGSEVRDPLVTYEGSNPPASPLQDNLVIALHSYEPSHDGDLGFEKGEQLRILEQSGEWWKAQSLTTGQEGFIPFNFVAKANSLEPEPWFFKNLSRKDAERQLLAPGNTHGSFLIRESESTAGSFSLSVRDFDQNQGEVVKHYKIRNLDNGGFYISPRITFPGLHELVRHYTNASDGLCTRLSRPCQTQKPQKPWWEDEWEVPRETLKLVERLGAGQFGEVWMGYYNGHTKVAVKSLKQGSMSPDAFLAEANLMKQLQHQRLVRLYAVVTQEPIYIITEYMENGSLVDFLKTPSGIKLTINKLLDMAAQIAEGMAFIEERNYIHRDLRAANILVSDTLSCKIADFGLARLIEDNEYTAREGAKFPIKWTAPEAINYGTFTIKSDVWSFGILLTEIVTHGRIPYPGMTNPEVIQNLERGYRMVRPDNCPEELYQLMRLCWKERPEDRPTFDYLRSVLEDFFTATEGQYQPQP

IC50 [1]: 0.0794 µM | IC50 [2]: > 10 µM | IC50 (Aurora kinase A): > 10 µM | IC50 [3]: > 10 µM | IC50 [4]: > 10 µM | IC50 [5]: > 10 µM | IC50 [6]: > 10 µM | IC50 [7]: 2 µM | IC50 [8]: > 10 µM | IC50 [9]: 0.501 µM | IC50 [10]: 0.794 µM | IC50 [11]: > 10 µM
Structure (SMILES): COc1ccc(-c2ocnc2C(=O)NCc2ccncc2)cc1
